Experiments:
[1] = target: Xaa-Pro dipeptidase (Alteromonas sp.) (UniProt Q44238); assay: Kinetic constant Kcat from initial velocity assay against Organophosphorus acid anhydrolase from Alteromonas sp. JD6.5
Summary of the method: (§1)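 Recombinant OPAA expressed in E. coli XL1 (plasmid pTCJS4), then ammonium sulfate and Q-Sepharose purification. Continuous plate assay at 25 °C with 1 μg enzyme in 50 mM bis-Tris propane pH 8.5, 100 mM NaCl, 0.1 mM MnCl2. Phenyl-containing and diisopropyl substrates had 5% methanol, diphenyl substrate 20%. p-Nitrophenol release was read at 400 nm (ε 17,000 M⁻¹ cm⁻¹). Rates were fitted to v = kcat·E·A/(Km + A).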

[2] = target: Xaa-Pro dipeptidase (Alteromonas sp.) (UniProt Q44238); assay: Ratio of kinetic constant Kcat to Km from initial velocity assay against OPAA from Alteromonas sp. JD6.5; summary of the method: as §1
[3] = target: Xaa-Pro dipeptidase (Alteromonas sp.) (UniProt Q44238); assay: Ratio of kinetic constant K1 to K2 from progress curves against OPAA from Alteromonas sp. JD6.5
Summary of the method: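 Time-course assays at 25 °C in a cuvette spectrophotometer, started by adding enzyme to 3.0 mL of 50 mM bis-Tris propane pH 8.5, 100 mM NaCl, 0.1 mM MnCl2, without methanol. Complete hydrolysis was followed at 400 nm. Traces were fitted to single or double exponential equations to give rate constants for the two enantiomers, and their ratio was taken.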

[4] = target: Xaa-Pro dipeptidase (Alteromonas sp.) (UniProt Q44238); assay: Ratio of kinetic constant Kcat to Km Sp and Kcat to Km Rp from initial velocity assay against OPAA from Alteromonas sp. JD6.5; summary of the method: as §1
[5] = tested on: CC(C)O[P@@](=O)(Oc1ccccc1)Oc1ccc([N+](=O)[O-])cc1; assay: (§2) Kinetic constant Km from initial velocity assay against Organophosphorus acid anhydrolase from Alteromonas sp. JD6.5; summary of the method: as §1
[6] = tested on: CC(C)O[P@](=O)(Oc1ccccc1)Oc1ccc([N+](=O)[O-])cc1; assay: as §2; summary of the method: as §1
[7] = tested on: CCOP(=O)(OCC)Oc1ccc([N+](=O)[O-])cc1; assay: as §2; summary of the method: as §1
[8] = tested on: CCO[P@@](=O)(OC)Oc1ccc([N+](=O)[O-])cc1; assay: as §2; summary of the method: as §1
[9] = tested on: CCO[P@@](=O)(Oc1ccccc1)Oc1ccc([N+](=O)[O-])cc1; assay: as §2; summary of the method: as §1
[10] = tested on: CCO[P@](=O)(OC)Oc1ccc([N+](=O)[O-])cc1; assay: as §2; summary of the method: as §1
[11] = tested on: CCO[P@](=O)(Oc1ccccc1)Oc1ccc([N+](=O)[O-])cc1; assay: as §2; summary of the method: as §1
[12] = tested on: COP(=O)(OC)Oc1ccc([N+](=O)[O-])cc1; assay: as §2; summary of the method: as §1
[13] = tested on: CO[P@@](=O)(Oc1ccc([N+](=O)[O-])cc1)OC(C)C; assay: as §2; summary of the method: as §1
[14] = tested on: CO[P@@](=O)(Oc1ccccc1)Oc1ccc([N+](=O)[O-])cc1; assay: as §2; summary of the method: as §1
[15] = tested on: CO[P@](=O)(Oc1ccc([N+](=O)[O-])cc1)OC(C)C; assay: as §2; summary of the method: as §1
[16] = tested on: CO[P@](=O)(Oc1ccccc1)Oc1ccc([N+](=O)[O-])cc1; assay: as §2; summary of the method: as §1
[17] = tested on: O=[N+]([O-])c1ccc(OP(=O)(Oc2ccccc2)Oc2ccccc2)cc1; assay: as §2; summary of the method: as §1
[18] = target: Xaa-Pro dipeptidase (Alteromonas sp.) (UniProt Q44238); assay: Kinetic constant Kcat from initial velocity assay (at 7.6 mM substrate) against Organophosphorus acid anhydrolase from Alteromonas sp. JD6.5
Summary of the method: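 Initial-rate assay at a single substrate concentration of 7.6 mM. Used 1 μg purified recombinant OPAA (E. coli XL1/pTCJS4) at 25 °C in 50 mM bis-Tris propane pH 8.5, 100 mM NaCl, 0.1 mM MnCl2, with methanol cosolvent as needed. Hydrolysis was followed at 400 nm as p-nitrophenol (ε 17,000 M⁻¹ cm⁻¹).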

[19] = target: Xaa-Pro dipeptidase (Alteromonas sp.) (UniProt Q44238); assay: Ratio of kinetic constant Kcat to Km by linear fit to data against OPAA from Alteromonas sp. JD6.5
Summary of the method: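 kcat/Km was taken from a linear fit to initial-rate data. Continuous 400 nm p-nitrophenol assay at 25 °C with 1 μg recombinant OPAA (E. coli XL1/pTCJS4). Buffer was 50 mM bis-Tris propane pH 8.5, 100 mM NaCl, 0.1 mM MnCl2, plus 5–20% methanol depending on substrate.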

Chain of Xaa-Pro dipeptidase (Alteromonas sp.) (UniProt Q44238) (Q44238 whole entry, looked up): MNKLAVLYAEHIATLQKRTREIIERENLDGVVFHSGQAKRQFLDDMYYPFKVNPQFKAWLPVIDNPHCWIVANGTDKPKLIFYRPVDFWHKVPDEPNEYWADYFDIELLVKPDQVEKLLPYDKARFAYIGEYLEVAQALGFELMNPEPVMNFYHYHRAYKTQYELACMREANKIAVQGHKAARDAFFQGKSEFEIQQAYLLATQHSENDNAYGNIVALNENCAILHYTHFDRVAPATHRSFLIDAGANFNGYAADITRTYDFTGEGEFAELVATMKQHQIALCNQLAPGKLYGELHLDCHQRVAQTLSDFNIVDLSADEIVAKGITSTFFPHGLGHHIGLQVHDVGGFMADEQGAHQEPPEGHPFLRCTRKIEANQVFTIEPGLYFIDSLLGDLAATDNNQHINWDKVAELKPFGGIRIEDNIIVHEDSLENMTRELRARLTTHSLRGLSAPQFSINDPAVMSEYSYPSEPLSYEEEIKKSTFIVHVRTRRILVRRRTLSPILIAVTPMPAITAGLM

Molecule | k cat [1] | k cat/Km [2] | Ratio [3] | Ratio [4] | other results
CO[P@](=O)(Oc1ccc([N+](=O)[O-])cc1)OC(C)C | 54 s⁻¹ | 4510 M⁻¹ s⁻¹ | – | – | –
CO[P@@](=O)(Oc1ccc([N+](=O)[O-])cc1)OC(C)C | 3.6 s⁻¹ | 190 M⁻¹ s⁻¹ | 100 | 23 | –
CO[P@@](=O)(Oc1ccccc1)Oc1ccc([N+](=O)[O-])cc1 | 40 s⁻¹ | 9990 M⁻¹ s⁻¹ | – | – | –
CCO[P@@](=O)(OC)Oc1ccc([N+](=O)[O-])cc1 | 0.8 s⁻¹ | 90 M⁻¹ s⁻¹ | 112 | 36 | –
CCO[P@](=O)(Oc1ccccc1)Oc1ccc([N+](=O)[O-])cc1 | 0.2 s⁻¹ | 300 M⁻¹ s⁻¹ | 2.8 | < 3 | –
CCO[P@@](=O)(Oc1ccccc1)Oc1ccc([N+](=O)[O-])cc1 | 0.7 s⁻¹ | 360 M⁻¹ s⁻¹ | – | – | –
COP(=O)(OC)Oc1ccc([N+](=O)[O-])cc1 | 1.4 s⁻¹ | 140 M⁻¹ s⁻¹ | – | – | –
O=[N+]([O-])c1ccc(OP(=O)(Oc2ccccc2)Oc2ccccc2)cc1 | 0.1 s⁻¹ | 530 M⁻¹ s⁻¹ | – | – | –
CC(C)O[P@](=O)(Oc1ccccc1)Oc1ccc([N+](=O)[O-])cc1 | 0.1 s⁻¹ | 240 M⁻¹ s⁻¹ | 3.5 | < 3 | –
Xaa-Pro dipeptidase (Alteromonas sp.) (from UniProt Q44238) | – | – | – | – | Km [5]: 1.3 mM; Km [6]: 0.3 mM; Km [7]: > 7.6 mM; Km [8]: 8.3 mM; Km [9]: 2 mM; Km [10]: 14 mM; Km [11]: 0.6 mM; Km [12]: 9.5 mM; Km [13]: 19 mM; Km [14]: 4 mM; Km [15]: 12 mM; Km [16]: 0.8 mM; Km [17]: 0.2 mM
CC(C)O[P@@](=O)(Oc1ccccc1)Oc1ccc([N+](=O)[O-])cc1 | 0.2 s⁻¹ | 150 M⁻¹ s⁻¹ | – | – | –
CCO[P@](=O)(OC)Oc1ccc([N+](=O)[O-])cc1 | 47 s⁻¹ | 3250 M⁻¹ s⁻¹ | – | – | –
CO[P@](=O)(Oc1ccccc1)Oc1ccc([N+](=O)[O-])cc1 | 1.8 s⁻¹ | 2340 M⁻¹ s⁻¹ | 14.5 | 4 | –
CCOP(=O)(OCC)Oc1ccc([N+](=O)[O-])cc1 | – | – | – | – | k cat [18]: 1.8 s⁻¹; k cat/Km [19]: 280 M⁻¹ s⁻¹

Reference: ChEMBL document CHEMBL1132915
